From PubChem BioAssay AID638 (SRMLSC, 2007)
In all, about 1,300 compounds went through this assay and about 65 (5%) were called active. A selection follows. Entries with a potency or affinity are not part of this list. Unmarked numbers belong to inactive results.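 The calls were made as follows: active = growth inhibition reaching a set limit at one or more tested doses; inactive = the rest.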

Assay: wild-type E. coli BW25113 antibacterial activity – OD615, dose response (AID 638)
Conditions: at 100 µM (top of the series) unless noted
Summary of the method: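 assay system = wild-type Escherichia coli strain BW25113 growth | medium = Kanamycin-supplemented LB broth | measured by = optical density (absorbance) at 615 nm | timing = bacterial exposure to compound 20 h at 37 °C | doses = compound concentration series | measure = IC50 from 4-parameter logistic, bounds fixed 0–100% | controls = chloramphenicol 30 µM control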
With `CCc1nc(N2CCCCC2)c2oc3ccccc3c2n1` the growth inhibition was -1.03%. Work on `Cc1cccnc1NC(=O)c1c(O)c2cccc3c2n(c1=O)CCC3` yielded a growth inhibition of 0.91%. With `CC1=C(C#N)c2nc(N)c(C#N)c(C)c2/C1=C\c1ccccc1` the growth inhibition was -0.01%. Work on `CCc1nnc(NC(=O)c2cccc(C(=O)Nc3nnc(CC)s3)n2)s1` yielded a growth inhibition of 9.58%. In the case of `Cc1nc2c(C(=O)NCc3ccc4c(c3)OCO4)c[nH]n2c(=O)c1Cc1ccccc1F`, the growth inhibition is reported as 0.77%. `CCOC(=O)N1CCN(c2nc(N(c3ccccc3)c3ccccc3)nc(-n3ccnc3)n2)CC1` showed a growth inhibition of -3.06%. Work on `COC(=O)c1ccsc1NC(=O)CN1CCN(c2ccc(F)cc2)CC1` yielded a growth inhibition of -9.19%. In the case of `Cc1ccc(C2c3c(-c4ccccc4O)n[nH]c3C(=O)N2Cc2ccncc2)cc1` (stereo not drawn), the growth inhibition is reported as -4.25%. Work on `O=c1c2c(nc3c(-c4cccc5ccccc45)c[nH]n13)CCC2` yielded a growth inhibition of -1.35%. `COc1ccc(-c2noc(Cc3ccc(Cl)cc3)n2)cc1OC` gave a growth inhibition of 7.9%. `Cn1c(=O)c(C(=S)NC(=O)C2CC2)c(N)n(Cc2ccccc2)c1=O` showed a growth inhibition of -3.57%. Compound `O=C(Nc1nc2ccccc2n1CCOc1ccc(Cl)cc1)c1ccco1` has a growth inhibition of 3.35%. `O=C(Nc1ccc(N2CCN(C(=O)c3ccco3)CC2)c(Cl)c1)c1c(F)c(F)c(F)c(F)c1F` showed a growth inhibition of -3.01%. Compound `Cc1ccc(C)c(Cn2c(CN(C)Cc3ccccc3)nc3c2c(=O)n(C)c(=O)n3C)c1` has a growth inhibition of -10%. Compound `CCCOc1ccc2oc(=O)c3c(c2c1)CCCN3C(=O)CN1CCc2ccccc2C1` has a growth inhibition of 0.92%. For `CCCCCc1cc(O)c2c(C)cc(=O)oc2c1`, the growth inhibition was 7.24%. For `CCOC(=O)C1=C(C)NC(SCC(=O)Nc2cc(C)on2)=C(C#N)C1c1cccs1` (stereo not drawn), the growth inhibition was 3.97%. With `O=C(OC1CCc2ccccc2C1=O)c1ccccc1O` (stereo not drawn) the growth inhibition was 9.44%. In the case of `CCOC(=O)c1cc2sccc2n1Cc1ccc(C#N)cc1`, the growth inhibition is reported as -10.3%. `O=C(NCc1ccco1)c1cc2sccc2n1Cc1ccccc1` gave a growth inhibition of -6.37%. `COc1ccccc1-c1cc(C(=O)NCc2ccc(F)cc2)no1` showed a growth inhibition of -0.01%. In the case of `CC1=CC(C)(C)N2C(=O)C3(SCC(=O)N3c3ccc(O)cc3)c3cc(C)cc1c32` (stereo not drawn), the growth inhibition is reported as 1.81%. `CC(C)OCCCNc1ncnc2c1[nH]c1ccc(F)cc12` gave a growth inhibition of 9.62%. Work on `Cc1ccc(Cl)cc1N1CCN(C(=O)c2ccc(NS(=O)(=O)c3c(C)noc3C)cc2)CC1` yielded a growth inhibition of -7.75%. In the case of `CCc1nc2ccccc2c(=O)n1NC(=O)c1c(O)c2cccc3c2n(c1=O)CCC3`, the growth inhibition is reported as -13.7%. Work on `O=C(Nc1ccc(N2CCN(C(=O)c3ccco3)CC2)c(Cl)c1)c1cccs1` yielded a growth inhibition of -1.45%. With `Cc1ccc(-c2nnc3sc(CCc4ccccc4)nn23)cc1` the growth inhibition was 9.95%. In the case of `Brc1cc(Br)c2ncnc(N3CCCCC3)c2c1`, the growth inhibition is reported as 7.11%. In the case of `O=C(CN1CCN(S(=O)(=O)c2ccc(F)cc2)CC1)Nc1ccc(Cl)c(C(F)(F)F)c1`, the growth inhibition is reported as 1.58%. With `O=C(Nc1nc2ccccc2s1)C1CCCN1S(=O)(=O)c1ccc(Cl)cc1` (stereo not drawn) the growth inhibition was -7.08%. `CC(C)(C)N1C(=O)Cc2c1nc(N)c1c(N)nc(N3CCCCC3CO)c(C#N)c21` (stereo not drawn) showed a growth inhibition of -2.72%. With `CC(C)Cn1c(=O)c(C(=O)Nc2cnccn2)c(O)c2ccccc21` the growth inhibition was 16.1%. Work on `CC1=CCC(COC(=O)Nc2ccccc2)CC1` (stereo not drawn) yielded a growth inhibition of 10.3%. Compound `CCOc1ccccc1N1CCN(C(=O)Nc2ccc(F)c(Cl)c2)CC1` has a growth inhibition of -9.1%. Work on `COc1cccc(N2CC(C(=O)Nc3ccc(C(=O)OC(C)C)cc3)CC2=O)c1` (stereo not drawn) yielded a growth inhibition of 5.31%. Work on `Cc1nn(-c2ccccc2)c(C)c1C(=O)Nc1nnc(-c2ccco2)o1` yielded a growth inhibition of 9.7%. For `CCOC(=O)c1cnc(-n2nc(C)cc2C)nc1NC1CCCCC1`, the growth inhibition was -4.22%. Work on `COc1ccccc1N1CCN(C(=O)c2cc(-c3ccc(C)cc3)on2)CC1` yielded a growth inhibition of -0.92%. With `O=C1OC(c2ccc(O)cc2)(c2ccc(O)cc2)c2ccccc21` the growth inhibition was 24.6% (active). `CCOC(=O)C1CCCN(c2ncnc3c2cnn3-c2ccc(Cl)cc2)C1` (stereo not drawn) gave a growth inhibition of -11.7%. For `N#Cc1nc(Cc2cccc3ccccc23)oc1NCCCn1ccnc1`, the growth inhibition was 2.47%. For `COC(=O)c1c(NC(=O)CCc2ccc(C)o2)sc(C)c1C`, the growth inhibition was 3.59%. Compound `CCOc1ccc(NS(=O)(=O)c2ccc(SC)cc2)cc1` has a growth inhibition of 11.9%. `CCCOC(=O)c1ccc(Oc2cn[nH]c2-c2ccc(OCC)cc2O)cc1` gave a growth inhibition of 8.01%. With `CC1=C(C(=O)OCC(C)C)C(c2cc3c(cc2Br)OCO3)NC(=O)N1C` (stereo not drawn) the growth inhibition was 12.5%. `CCOC(=O)c1c(-c2cccs2)csc1NC(=O)CN1CC(C)OC(C)C1` (stereo not drawn) gave a growth inhibition of -7.6%. `CCOC(=O)c1cn(CC)c2cc(N3CCOCC3)c(F)cc2c1=O` showed a growth inhibition of 4.05% [at 50 µM]. Compound `O=C(Nc1ccc2c(c1)CCC2)C1COc2ccccc2O1` (stereo not drawn) has a growth inhibition of 7.62%. Compound `Cc1ccc(Cn2ccc(NC(=O)c3cc(CC(C)C)on3)n2)cc1` has a growth inhibition of 0.62%. `Cc1ccc(NC(=O)c2nnn(-c3cc(C)cc(C)c3)c2N)cc1` showed a growth inhibition of -3.73%. With `Cc1cc(N2CCC(C)CC2)nc(-n2nc(C)cc2C)n1` the growth inhibition was -4.79%. In the case of `COc1ccc(OC)c(S(=O)(=O)n2cnc3cc(C)c(C)cc32)c1`, the growth inhibition is reported as -5.06%. In the case of `CC1CCCc2sc3nc(NCc4ccco4)n4ncnc4c3c21` (stereo not drawn), the growth inhibition is reported as -3.17%. In the case of `N#C/C(=C\c1cccs1)Sc1nc2ccccc2s1`, the growth inhibition is reported as -8.78%. `CCCCOc1ccc(S(=O)(=O)N2CCCCCC2)cc1` gave a growth inhibition of 6.59%. Work on `O=C(COc1ccc2ccccc2c1Br)N1CCN(c2ccccn2)CC1` yielded a growth inhibition of -12.5%. `Cn1c(=O)n(CCCOc2ccc(Br)cc2)c2ccccc21` gave a growth inhibition of 9.45%. With `Cc1ccc(NC(=O)N2CCC(c3nc4c(nnn4Cc4cccc(Cl)c4)c(=O)[nH]3)CC2)cc1` the growth inhibition was -0.39%.
